From the M2OR odorant receptor database

How the values were obtained:
Conditions in all cases: stereoisomer not certain
[1] = target: T1, UniProt L7MU75
T1 sequence (whole entry): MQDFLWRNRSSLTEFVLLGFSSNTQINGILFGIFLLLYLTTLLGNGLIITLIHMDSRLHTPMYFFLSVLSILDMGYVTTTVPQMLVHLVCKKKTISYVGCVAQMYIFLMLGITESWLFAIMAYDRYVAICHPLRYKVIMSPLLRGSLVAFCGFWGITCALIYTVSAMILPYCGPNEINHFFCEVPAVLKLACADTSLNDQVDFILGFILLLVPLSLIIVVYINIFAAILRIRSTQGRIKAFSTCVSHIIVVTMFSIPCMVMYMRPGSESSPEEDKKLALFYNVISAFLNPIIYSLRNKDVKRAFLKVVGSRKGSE
In short: (§1)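 Each receptor–molecule pair is labelled responsive or non-responsive (inactive) according to whether the original authors judged the measured signal statistically different from baseline. The data were taken from the main text and supplementary material of published papers and checked for typos and inconsistencies. Assay methods differed by source, with transient luciferase assays in mammalian cell lines being common.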

[2] = target: T2, UniProt L7N210
T2 sequence (whole entry): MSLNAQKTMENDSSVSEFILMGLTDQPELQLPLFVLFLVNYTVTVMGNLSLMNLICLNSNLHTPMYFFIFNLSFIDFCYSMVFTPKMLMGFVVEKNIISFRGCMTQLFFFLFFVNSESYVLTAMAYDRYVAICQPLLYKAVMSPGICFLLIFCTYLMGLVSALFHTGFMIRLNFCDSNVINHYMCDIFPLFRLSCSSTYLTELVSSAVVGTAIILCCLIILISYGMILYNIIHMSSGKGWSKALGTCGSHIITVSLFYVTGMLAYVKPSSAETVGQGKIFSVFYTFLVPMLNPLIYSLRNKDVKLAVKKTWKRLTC
In short: as §1

[3] = target: T3, UniProt Q3KPB0
T3 sequence (whole entry): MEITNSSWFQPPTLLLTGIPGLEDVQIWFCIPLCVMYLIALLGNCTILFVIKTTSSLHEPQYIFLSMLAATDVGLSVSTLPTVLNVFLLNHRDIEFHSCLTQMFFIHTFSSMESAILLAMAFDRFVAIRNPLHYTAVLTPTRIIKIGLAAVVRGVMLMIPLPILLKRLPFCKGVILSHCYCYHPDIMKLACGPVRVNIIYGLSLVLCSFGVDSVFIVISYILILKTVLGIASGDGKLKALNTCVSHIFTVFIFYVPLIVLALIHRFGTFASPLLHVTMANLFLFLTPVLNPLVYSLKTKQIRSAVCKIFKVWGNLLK
In short: as §1

[4] = target: T4, UniProt Q3U0P3
T4 sequence (whole entry): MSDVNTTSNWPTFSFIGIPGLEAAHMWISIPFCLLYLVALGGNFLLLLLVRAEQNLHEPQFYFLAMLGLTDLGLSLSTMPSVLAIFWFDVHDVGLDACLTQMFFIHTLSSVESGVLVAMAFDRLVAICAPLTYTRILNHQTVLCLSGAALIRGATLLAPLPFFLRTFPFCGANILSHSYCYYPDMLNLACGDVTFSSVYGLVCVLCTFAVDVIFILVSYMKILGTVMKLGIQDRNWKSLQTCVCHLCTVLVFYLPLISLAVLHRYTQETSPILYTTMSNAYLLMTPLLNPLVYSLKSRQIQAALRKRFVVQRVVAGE
In short: as §1

[5] = target: T5, UniProt Q7TQU8
T5 sequence (whole entry): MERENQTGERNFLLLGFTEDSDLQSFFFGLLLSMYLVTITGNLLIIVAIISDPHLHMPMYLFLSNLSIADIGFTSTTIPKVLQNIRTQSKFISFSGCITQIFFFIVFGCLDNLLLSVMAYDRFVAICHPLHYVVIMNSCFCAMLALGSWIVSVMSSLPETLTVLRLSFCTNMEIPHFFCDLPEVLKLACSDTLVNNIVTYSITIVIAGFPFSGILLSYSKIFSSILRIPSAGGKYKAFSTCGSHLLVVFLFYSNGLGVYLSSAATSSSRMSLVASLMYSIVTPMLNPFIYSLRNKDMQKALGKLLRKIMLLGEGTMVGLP
In short: as §1

[6] = target: T6, UniProt Q7TR79
T6 sequence (whole entry): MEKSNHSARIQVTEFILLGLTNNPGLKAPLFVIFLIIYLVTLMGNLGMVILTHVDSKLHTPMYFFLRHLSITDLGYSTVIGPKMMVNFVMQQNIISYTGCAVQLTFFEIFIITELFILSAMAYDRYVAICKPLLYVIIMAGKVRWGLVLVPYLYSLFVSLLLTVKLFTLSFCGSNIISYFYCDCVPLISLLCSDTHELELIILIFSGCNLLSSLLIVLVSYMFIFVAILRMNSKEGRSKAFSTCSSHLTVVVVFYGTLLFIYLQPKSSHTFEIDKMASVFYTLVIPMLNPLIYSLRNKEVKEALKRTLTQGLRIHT
In short: as §1

[7] = target: T7, UniProt Q7TQV4
T7 sequence (whole entry): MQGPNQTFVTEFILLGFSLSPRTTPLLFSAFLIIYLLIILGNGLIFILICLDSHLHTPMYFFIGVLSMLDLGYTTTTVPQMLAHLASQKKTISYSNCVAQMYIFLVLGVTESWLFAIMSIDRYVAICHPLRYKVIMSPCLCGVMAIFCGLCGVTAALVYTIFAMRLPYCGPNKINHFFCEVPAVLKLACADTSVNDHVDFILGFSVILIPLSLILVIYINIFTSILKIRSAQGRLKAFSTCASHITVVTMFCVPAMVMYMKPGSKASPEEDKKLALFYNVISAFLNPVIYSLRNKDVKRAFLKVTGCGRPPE
In short: as §1

[8] = target: T8, UniProt Q7TR71
T8 sequence (whole entry): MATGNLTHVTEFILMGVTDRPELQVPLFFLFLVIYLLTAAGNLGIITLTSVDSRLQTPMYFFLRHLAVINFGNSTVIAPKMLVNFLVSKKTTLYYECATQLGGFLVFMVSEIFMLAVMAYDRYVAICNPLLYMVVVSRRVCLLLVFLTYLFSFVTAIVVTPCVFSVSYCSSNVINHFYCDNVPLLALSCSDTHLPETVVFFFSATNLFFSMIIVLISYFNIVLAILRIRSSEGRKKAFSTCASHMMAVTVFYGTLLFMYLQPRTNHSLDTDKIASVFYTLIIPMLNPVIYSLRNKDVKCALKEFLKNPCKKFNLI
In short: as §1

[9] = target: T9, UniProt Q7TRA3
T9 sequence (whole entry): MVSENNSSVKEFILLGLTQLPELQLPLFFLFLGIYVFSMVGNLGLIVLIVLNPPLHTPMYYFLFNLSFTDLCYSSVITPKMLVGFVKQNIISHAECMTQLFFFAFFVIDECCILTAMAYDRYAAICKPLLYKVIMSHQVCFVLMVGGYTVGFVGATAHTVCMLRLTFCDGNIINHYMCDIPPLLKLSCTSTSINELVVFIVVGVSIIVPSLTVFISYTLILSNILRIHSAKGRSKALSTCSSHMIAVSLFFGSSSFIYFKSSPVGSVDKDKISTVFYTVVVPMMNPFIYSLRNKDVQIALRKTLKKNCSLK
In short: as §1

[10] = target: T10, UniProt Q7TRE4
T10 sequence (whole entry): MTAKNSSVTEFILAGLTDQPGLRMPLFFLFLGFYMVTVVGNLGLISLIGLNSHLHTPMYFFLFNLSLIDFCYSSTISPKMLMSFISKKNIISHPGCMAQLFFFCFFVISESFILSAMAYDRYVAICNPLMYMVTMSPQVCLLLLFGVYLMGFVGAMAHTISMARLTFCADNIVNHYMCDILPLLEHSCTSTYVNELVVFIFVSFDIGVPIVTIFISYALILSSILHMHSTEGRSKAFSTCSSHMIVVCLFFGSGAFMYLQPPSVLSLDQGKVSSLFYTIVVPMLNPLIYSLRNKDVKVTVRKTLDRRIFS
In short: as §1

[11] = target: T11, UniProt L7N0P5
T11 sequence (whole entry): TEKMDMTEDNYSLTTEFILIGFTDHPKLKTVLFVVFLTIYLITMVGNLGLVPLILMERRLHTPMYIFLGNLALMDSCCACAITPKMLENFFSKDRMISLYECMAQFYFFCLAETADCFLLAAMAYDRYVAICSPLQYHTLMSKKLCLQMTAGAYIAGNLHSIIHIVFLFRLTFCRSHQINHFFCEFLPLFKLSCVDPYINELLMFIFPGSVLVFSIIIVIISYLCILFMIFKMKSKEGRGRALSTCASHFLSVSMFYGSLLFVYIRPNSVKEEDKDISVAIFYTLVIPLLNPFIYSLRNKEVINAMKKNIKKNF
In short: as §1

[12] = target: T12, UniProt Q7TRM0
T12 sequence (whole entry): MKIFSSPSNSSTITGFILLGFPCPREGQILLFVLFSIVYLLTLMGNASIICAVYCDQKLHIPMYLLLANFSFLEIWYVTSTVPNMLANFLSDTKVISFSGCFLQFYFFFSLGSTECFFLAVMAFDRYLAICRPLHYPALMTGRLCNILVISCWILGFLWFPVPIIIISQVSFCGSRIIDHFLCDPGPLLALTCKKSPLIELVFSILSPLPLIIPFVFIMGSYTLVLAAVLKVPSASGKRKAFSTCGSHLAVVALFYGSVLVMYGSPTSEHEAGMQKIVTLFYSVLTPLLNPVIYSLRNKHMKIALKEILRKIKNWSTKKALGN
In short: as §1

[13] = target: T13, UniProt Q7TRN9
T13 sequence (whole entry): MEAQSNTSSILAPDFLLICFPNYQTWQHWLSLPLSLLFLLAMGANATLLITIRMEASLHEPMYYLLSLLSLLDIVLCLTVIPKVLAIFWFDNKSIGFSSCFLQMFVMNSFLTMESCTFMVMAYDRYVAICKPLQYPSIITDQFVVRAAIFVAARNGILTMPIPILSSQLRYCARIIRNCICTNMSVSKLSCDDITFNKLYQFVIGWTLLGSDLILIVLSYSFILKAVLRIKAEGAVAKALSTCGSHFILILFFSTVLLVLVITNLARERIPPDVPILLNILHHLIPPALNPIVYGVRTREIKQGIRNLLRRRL
In short: as §1

Measured: odorant receptor agonist call

CNc1ccccc1C(=O)OC
inactive: [1] | [3] | [4] | [5] | [6]
active: [2]

CC=CC(=O)C1=C(C)CCCC1(C)C
inactive: [1] | [2] | [3] | [4] | [5] | [6]

CC(C)CCN
inactive: [1] | [2] | [3] | [4] | [5] | [6]

C=CC(=C)CCC=C(C)CCC=C(C)C
inactive: [1] | [2] | [3] | [4] | [5] | [6]

CCN(CC)CC
inactive: [1] | [2] | [3] | [4] | [5] | [6]

COC(OC)c1ccccc1
inactive: [1] | [2] | [3] | [4] | [5] | [6]

OCCCCCCCCCO
inactive: [1] | [2] | [3] | [4] | [5] | [6]

CCc1ccccc1O
inactive: [1] | [2] | [3] | [4] | [5] | [6]

CCCCCC(C)O (stereo not drawn)
inactive: [1] | [2] | [3] | [4] | [5] | [6]

CCCCCCCCCCOC(C)=O
inactive: [1] | [2] | [3] | [4] | [5] | [6]

CCCCCCC(C)O (stereo not drawn)
inactive: [1] | [3] | [4] | [5] | [6]
active: [2]

Cc1ccc(C(C)C)cc1
inactive: [1] | [2] | [3] | [4] | [5] | [6]

CCSCC
inactive: [1] | [2] | [3] | [4] | [5] | [6]

CCCCCOC(=O)CCC
inactive: [1] | [2] | [3] | [4] | [5] | [6]

CCC=CCCCCC=O
inactive: [1] | [2] | [3] | [4] | [5] | [6]

C=C(C)C1CC=C(C)CC1 (stereo not drawn)
inactive: [1] | [2] | [3] | [4] | [5] | [6]

O=C1Cc2ccccc2O1
active: [7]
not listed: [1] | [11] | [12] | [13]
inactive: all other assays above

CC1CCc2nccnc21 (stereo not drawn)
active: [11]

O=C(O)CCCCBr
inactive: [12] | [13]
